Test results: paper PMC9128166 (Cancer Science, 2022)
Values joined by “and” are separate entries in the source; they are usually repeats but may differ in a detail not shown here. Identical values can stand only once.

Legend:
[1] = Treatment-emergent adverse events; format: in vivo, Japanese patients; conditions: for Insomnia / Myalgia / Nasopharyngitis / Nausea / Pyrexia / Rash / Stomatitis / Upper respiratory tract infection / Constipation / Cough / Cystitis / Diarrhea / Drug eruption / Dry eye / Dry skin / Fall / Gastritis / Headache / Hyperkalemia / Hypoalbuminemia: Grade ≥3 TEAE
[2] = system: relapsed or refractory marginal zone lymphoma; assay: Investigator-assessed response; format: in vivo, Japanese patients
How it was run: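 Investigator-assessed response by Lugano criteria in the full analysis set (all treated patients). Patients received 10 or 20 mg QD orally for 8 weeks, then the same dose QW. CT, FDG-PET or PET-CT was chosen by subtype, using the same technique as at screening. Scans ran every 8 weeks through week 24, every 12 weeks through week 96, then every 24 weeks until progression.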

phospho‐AKT = conditions: read-out: calculated in vitro IC90 for phospho‐AKT inhibition; measure of PI3K pathway pharmacodynamic activity; ref not given; cited from earlier work
[3] = two responders with MZL, individual values

Compound: CCOc1c([C@H](C)n2nc(C)c3c(N)ncnc32)cc(Cl)c(F)c1[C@@H]1CNC(=O)C1 [parsaclisib]
- Insomnia ([1]; QD dosing period (n = 17)): 0 (0.0) n (%)
- Myalgia ([1]; QD dosing period (n = 17)): 0 (0.0) n (%)
- Nasopharyngitis ([1]; QD dosing period (n = 17)): 0 (0.0) n (%)
- Nausea ([1]; QD dosing period (n = 17)): 0 (0.0) n (%)
- Pyrexia ([1]; QD dosing period (n = 17)): 0 (0.0) n (%)
- Rash ([1]; QD dosing period (n = 17)): 0 (0.0) n (%)
- Stomatitis ([1]; QD dosing period (n = 17)): 0 (0.0) n (%)
- Upper respiratory tract infection ([1]; QD dosing period (n = 17)): 0 (0.0) n (%)
- Constipation ([1]; QW dosing period (n = 12)): 0 (0.0) n (%)
- Cough ([1]; QW dosing period (n = 12)): 0 (0.0) n (%)
- Cystitis ([1]; QW dosing period (n = 12)): 0 (0.0) n (%)
- Diarrhea ([1]; QW dosing period (n = 12)): 0 (0.0) n (%)
- Drug eruption ([1]; QW dosing period (n = 12)): 0 (0.0) n (%)
- Dry eye ([1]; QW dosing period (n = 12)): 0 (0.0) n (%)
- Dry skin ([1]; QW dosing period (n = 12)): 0 (0.0) n (%)
- Fall ([1]; QW dosing period (n = 12)): 0 (0.0) n (%)
- Gastritis ([1]; QW dosing period (n = 12)): 0 (0.0) n (%)
- Headache ([1]; QW dosing period (n = 12)): 0 (0.0) n (%)
- Hyperkalemia ([1]; QW dosing period (n = 12)): 0 (0.0) n (%)
- Hypoalbuminemia ([1]; QW dosing period (n = 12)): 0 (0.0) n (%)
- Insomnia ([1]; QW dosing period (n = 12)): 0 (0.0) n (%)
- Myalgia ([1]; QW dosing period (n = 12)): 0 (0.0) n (%)
- Nasopharyngitis ([1]; QW dosing period (n = 12)): 0 (0.0) n (%)
- Nausea ([1]; QW dosing period (n = 12)): 0 (0.0) n (%)
- Pyrexia ([1]; QW dosing period (n = 12)): 0 (0.0) n (%)
- Rash ([1]; QW dosing period (n = 12)): 0 (0.0) n (%)
- Stomatitis ([1]; QW dosing period (n = 12)): 0 (0.0) n (%)
- Upper respiratory tract infection ([1]; QW dosing period (n = 12)): 0 (0.0) n (%)
- Constipation ([1]; Total (N = 17)): 0 (0.0) n (%)
- Cough ([1]; Total (N = 17)): 0 (0.0) n (%)
- Cystitis ([1]; Total (N = 17)): 0 (0.0) n (%)
- Diarrhea ([1]; Total (N = 17)): 0 (0.0) n (%)
- Drug eruption ([1]; Total (N = 17)): 0 (0.0) n (%)
- Dry eye ([1]; Total (N = 17)): 0 (0.0) n (%)
- Dry skin ([1]; Total (N = 17)): 0 (0.0) n (%)
- Fall ([1]; Total (N = 17)): 0 (0.0) n (%)
- Gastritis ([1]; Total (N = 17)): 0 (0.0) n (%)
- Headache ([1]; Total (N = 17)): 0 (0.0) n (%)
- Hyperkalemia ([1]; Total (N = 17)): 0 (0.0) n (%)
- Hypoalbuminemia ([1]; Total (N = 17)): 1 (5.9) n (%)
- Insomnia ([1]; Total (N = 17)): 0 (0.0) n (%)
- Myalgia ([1]; Total (N = 17)): 0 (0.0) n (%)
- Nasopharyngitis ([1]; Total (N = 17)): 0 (0.0) n (%)
- Nausea ([1]; Total (N = 17)): 0 (0.0) n (%)
- Pyrexia ([1]; Total (N = 17)): 0 (0.0) n (%)
- Rash ([1]; Total (N = 17)): 0 (0.0) n (%)
- Stomatitis ([1]; Total (N = 17)): 0 (0.0) n (%)
- Upper respiratory tract infection ([1]; Total (N = 17)): 0 (0.0) n (%)
- patients with at least one TEAE ([1]; N = 17): all patients
- neutropenia leading to dose interruption ([1]; additional 2 patients): 11.8%
- serious TEAE of pancreatitis ([1]; dose interruption on both occurrences, responded to corticosteroid): One patient experienced a serious TEAE of pancreatitis (grade 2, study days 78 and 145)
- TEAEs leading to dose interruption ([1]; during QD dosing): 7 patients
- TEAEs leading to dose reduction ([1]; during QD dosing): 2 patients
- TEAEs leading to dose interruption ([1]; during QW dosing): 4 patients
- TEAEs leading to dose reduction ([1]; during QW dosing): 3 patients
- Varicella zoster infection (AESI) ([1]; grade 2 in severity, led to parsaclisib discontinuation): 1 patient
- TEAEs leading to parsaclisib dose reduction (terms) ([1]; human, in vivo, oral): febrile neutropenia (1 patient), drug eruption and neutropenia in a single patient during the QD period, pancreatitis and pancreatitis relapsing in a single patient, and diarrhea (1 patient) and exfoliative dermatitis (1 patient) during the QW period
- febrile neutropenia (AESI), occurrence and severity ([1]; human, in vivo, oral): Two patients experienced grade 3
- exfoliative dermatitis (AESI), occurrence and severity ([1]; human, in vivo, oral, 64 day): One patient experienced grade 1
- Nonhematologic grade 3 or higher TEAEs occurring in 1 patient each ([1]; in vivo): bile duct stenosis (secondary to pancreatitis), hypoalbuminemia, and lymphoma progression (metastases to meninges [lymphomatous meningitis])
- Other serious TEAEs experienced by 1 patient each ([1]; in vivo): diarrhea, enteritis infection, febrile neutropenia, metastases to meninges, and pancreatitis
- TEAEs with a fatal outcome ([1]; in vivo): no TEAEs with a fatal outcome
- diarrhea (AESI), longest time to resolution ([1]; individual patients): 14 days and 18 days and 67 days
- diarrhea (AESI), time to first onset ([1]; individual patients): 70 days and 108 days and 305 days
- febrile neutropenia (AESI), time to onset ([1]; individual patients): 28 days and 63 days
- febrile neutropenia (AESI), time to resolution ([1]; individual patients): 10 days and 2 days
- rash (AESI), longest time to resolution ([1]; individual patients): 5 days and 8 days and 23 days
- rash (AESI), time to onset of first occurrence ([1]; individual patients): 11 days and 50 days and 312 days
- Varicella zoster infection (AESI), onset ([1]; one patient): 33 days
- Varicella zoster infection (AESI), resolution ([1]; one patient): 21 days
- exfoliative dermatitis (AESI), onset ([1]; one patient): 64 days
- exfoliative dermatitis (AESI), resolution ([1]; one patient): 36 days
- diarrhea (AESI), severity ([1]; three patients, none led to discontinuation): 1 patient with grade 1 and 2 patients with grade 2
- BOR, CMR/CR ([2]; MZL (n = 2)): 0 (0.0) n (%)
- BOR, NMR/SD ([2]; MZL (n = 2)): 0 (0.0) n (%)
- BOR, PMD/PD ([2]; MZL (n = 2)): 0 (0.0) n (%)
- BOR, PMR/PR ([2]; MZL (n = 2)): 2 (100) n (%)
- Objective response ([2]; MZL (n = 2)): 2 (100.0) n (%)
- BOR, Not assessed ([2]; MZL (n = 2), no postbaseline response data available): 0 (0.0) n (%)
- ORR ([2]; MZL, 2 of 2 patients): 100%
- observed PFS [2, 3]: 16.7 months and 22.0 months
- observed response duration [2, 3]: 14.8 months and 16.8 months
- IC90 (phospho‐AKT): 40 nM
